Measured values reported in ChEMBL document CHEMBL4842397, “Macrocyclization as a Source of Desired Polypharmacology. Discovery of Triple PI3K/mTOR/PIM Inhibitors” (ACS Med Chem Lett, 2021).

Key:
[1] = molecular target: Serine/threonine-protein kinase mTOR (Homo sapiens, UniProt P42345); test: Inhibition of mTOR (unknown origin) by LanthaScreen assay
[2] = molecular target: Phosphatidylinositol 4,5-bisphosphate 3-kinase catalytic subunit alpha isoform (Homo sapiens, UniProt P42336); test: Inhibition of PI3Kalpha (unknown origin) by ADP-Glo assay
Sequence of Phosphatidylinositol 4,5-bisphosphate 3-kinase catalytic subunit alpha isoform (P42336 whole entry, canonical isoform): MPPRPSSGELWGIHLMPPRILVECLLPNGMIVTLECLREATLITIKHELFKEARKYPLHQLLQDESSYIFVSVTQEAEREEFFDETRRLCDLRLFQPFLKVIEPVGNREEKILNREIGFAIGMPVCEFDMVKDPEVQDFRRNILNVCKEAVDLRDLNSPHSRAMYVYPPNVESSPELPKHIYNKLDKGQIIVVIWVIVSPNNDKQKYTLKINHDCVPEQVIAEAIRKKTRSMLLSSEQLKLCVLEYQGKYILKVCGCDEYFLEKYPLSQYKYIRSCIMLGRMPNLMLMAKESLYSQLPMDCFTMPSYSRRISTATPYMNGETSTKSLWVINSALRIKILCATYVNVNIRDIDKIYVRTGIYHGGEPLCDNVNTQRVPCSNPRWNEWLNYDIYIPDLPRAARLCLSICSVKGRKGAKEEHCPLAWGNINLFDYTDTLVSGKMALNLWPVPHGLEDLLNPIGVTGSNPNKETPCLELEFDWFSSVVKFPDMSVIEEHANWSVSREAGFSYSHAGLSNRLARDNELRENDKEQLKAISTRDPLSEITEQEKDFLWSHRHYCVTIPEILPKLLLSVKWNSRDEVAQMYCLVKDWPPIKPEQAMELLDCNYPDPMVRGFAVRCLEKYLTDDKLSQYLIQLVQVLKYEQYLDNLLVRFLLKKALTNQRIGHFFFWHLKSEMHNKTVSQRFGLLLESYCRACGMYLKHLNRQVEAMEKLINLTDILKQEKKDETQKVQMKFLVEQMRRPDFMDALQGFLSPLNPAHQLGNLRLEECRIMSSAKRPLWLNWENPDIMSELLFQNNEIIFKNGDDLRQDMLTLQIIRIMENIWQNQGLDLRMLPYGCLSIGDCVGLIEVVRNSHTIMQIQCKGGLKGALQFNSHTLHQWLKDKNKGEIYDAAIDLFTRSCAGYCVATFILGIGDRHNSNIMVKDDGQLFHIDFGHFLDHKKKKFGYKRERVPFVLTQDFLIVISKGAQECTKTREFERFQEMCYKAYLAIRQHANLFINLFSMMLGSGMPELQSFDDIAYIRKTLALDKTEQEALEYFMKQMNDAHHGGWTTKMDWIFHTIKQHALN

[3] = molecular target: Serine/threonine-protein kinase pim-1 (Homo sapiens, UniProt P11309); test: Inhibition of human PIM1 using ARKRRRHPSGPPTA as substrate measured after 1.5 hrs by ADP hunter plus assay
Sequence of Serine/threonine-protein kinase pim-1 (P11309 whole entry): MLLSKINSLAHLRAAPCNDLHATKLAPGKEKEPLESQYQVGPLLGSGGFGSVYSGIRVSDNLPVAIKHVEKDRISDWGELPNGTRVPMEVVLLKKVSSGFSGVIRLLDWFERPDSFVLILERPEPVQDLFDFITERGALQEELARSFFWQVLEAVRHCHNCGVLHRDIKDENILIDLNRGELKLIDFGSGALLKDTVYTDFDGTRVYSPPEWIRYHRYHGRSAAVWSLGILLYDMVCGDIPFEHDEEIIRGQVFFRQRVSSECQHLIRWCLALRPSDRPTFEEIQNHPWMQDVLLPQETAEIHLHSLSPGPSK

[4] = Microsomal stability in human liver microsomes incubated for 30 mins by LC-MS/MS analysis; format: ADME, Microsome; conditions: read-out: Stabilty
PI3K p110 beta/p85 alpha = PI3K p110 beta/p85 alpha (Homo sapiens, UniProt P42338); test: Inhibition of human PI3K p110beta/p85alpha by HTRF assay; format: protein-complex assay
In short: (§1)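 Ki from an HTRF assay on each PI3K isoform, reported in nM as the average of two independent experiments.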

[5] = Half life in BALB/c mouse at 0.7 mg/kg, iv; format: ADME, organism-based; conditions: in vivo
In short: (§2)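 Preliminary single-dose pharmacokinetics in BALB-C mice, given I.V. or P.O. Units: AUC h.ng/mL, T1/2 h, Cl L/h/kg, Vd L/kg, Cmax ng/mL, Tmax h. Bioavailability is the absorbed fraction at the doses tested.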

[6] = molecular target: PI3-kinase p110-alpha/p85-alpha (Homo sapiens, UniProt P42336); test: Inhibition of human PI3K p110alpha/p85alpha by HTRF assay; format: protein-complex assay; in short: as §1
Sequence of PI3-kinase p110-alpha/p85-alpha (P27986 whole entry): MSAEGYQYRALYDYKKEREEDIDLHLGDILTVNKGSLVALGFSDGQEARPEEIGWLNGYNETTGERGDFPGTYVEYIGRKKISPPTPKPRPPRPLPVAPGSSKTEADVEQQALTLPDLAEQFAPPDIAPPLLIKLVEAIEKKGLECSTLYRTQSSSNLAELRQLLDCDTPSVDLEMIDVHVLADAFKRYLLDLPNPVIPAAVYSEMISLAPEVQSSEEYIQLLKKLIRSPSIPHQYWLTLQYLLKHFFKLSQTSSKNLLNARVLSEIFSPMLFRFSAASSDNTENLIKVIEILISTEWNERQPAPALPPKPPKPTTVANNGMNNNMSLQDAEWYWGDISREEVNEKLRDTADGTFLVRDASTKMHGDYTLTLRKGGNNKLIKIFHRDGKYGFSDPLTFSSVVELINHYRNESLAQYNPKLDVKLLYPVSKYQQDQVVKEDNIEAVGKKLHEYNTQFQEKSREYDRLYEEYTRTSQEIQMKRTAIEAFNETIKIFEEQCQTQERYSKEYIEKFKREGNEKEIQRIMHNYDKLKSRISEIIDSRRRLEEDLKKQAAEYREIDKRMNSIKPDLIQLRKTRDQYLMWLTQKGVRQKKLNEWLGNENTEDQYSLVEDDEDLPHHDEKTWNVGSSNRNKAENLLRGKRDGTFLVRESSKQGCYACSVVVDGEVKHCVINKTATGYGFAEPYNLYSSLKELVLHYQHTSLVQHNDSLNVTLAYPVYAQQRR
Sequence of PI3-kinase p110-alpha/p85-alpha (P42336 whole entry): as the sequence (P42336 whole entry, canonical isoform) above

[7] = Volume of distribution at steady state in BALB/c mouse at 0.7 mg/kg, iv; format: ADME, organism-based; conditions: in vivo, read-out: Vdss; in short: as §2
[8] = molecular target: Phosphatidylinositol 4,5-bisphosphate 3-kinase catalytic subunit gamma isoform (Homo sapiens, UniProt P48736); test: Inhibition of human PI3Kgamma by HTRF assay; in short: as §1
[9] = Tmax in BALB/c mouse at 5 mg/kg, po; format: ADME, organism-based; conditions: in vivo; in short: as §2
[10] = AUClast in BALB/c mouse at 5 mg/kg, po; format: ADME, organism-based; design: route oral, time 0 - last, dose 5 mg/kg; conditions: in vivo; in short: as §2
[11] = molecular target: Serine/threonine-protein kinase pim-3 (Homo sapiens, UniProt Q86V86); test: Inhibition of PIM3 (unknown origin) using ARKRRRHPSGPPTA as peptide substrate by ADP Hunter Plus assay
[12] = AUClast in BALB/c mouse at 0.7 mg/kg, iv; format: ADME, organism-based; design: route intravenous, time 0 - last, dose 0.7 mg/kg; conditions: in vivo; in short: as §2
[13] = molecular target: Voltage-gated inwardly rectifying potassium channel KCNH2 (Homo sapiens, UniProt Q12809); test: Inhibition of human ERG at < 30 uM
Sequence of Voltage-gated inwardly rectifying potassium channel KCNH2 (Q12809 whole entry): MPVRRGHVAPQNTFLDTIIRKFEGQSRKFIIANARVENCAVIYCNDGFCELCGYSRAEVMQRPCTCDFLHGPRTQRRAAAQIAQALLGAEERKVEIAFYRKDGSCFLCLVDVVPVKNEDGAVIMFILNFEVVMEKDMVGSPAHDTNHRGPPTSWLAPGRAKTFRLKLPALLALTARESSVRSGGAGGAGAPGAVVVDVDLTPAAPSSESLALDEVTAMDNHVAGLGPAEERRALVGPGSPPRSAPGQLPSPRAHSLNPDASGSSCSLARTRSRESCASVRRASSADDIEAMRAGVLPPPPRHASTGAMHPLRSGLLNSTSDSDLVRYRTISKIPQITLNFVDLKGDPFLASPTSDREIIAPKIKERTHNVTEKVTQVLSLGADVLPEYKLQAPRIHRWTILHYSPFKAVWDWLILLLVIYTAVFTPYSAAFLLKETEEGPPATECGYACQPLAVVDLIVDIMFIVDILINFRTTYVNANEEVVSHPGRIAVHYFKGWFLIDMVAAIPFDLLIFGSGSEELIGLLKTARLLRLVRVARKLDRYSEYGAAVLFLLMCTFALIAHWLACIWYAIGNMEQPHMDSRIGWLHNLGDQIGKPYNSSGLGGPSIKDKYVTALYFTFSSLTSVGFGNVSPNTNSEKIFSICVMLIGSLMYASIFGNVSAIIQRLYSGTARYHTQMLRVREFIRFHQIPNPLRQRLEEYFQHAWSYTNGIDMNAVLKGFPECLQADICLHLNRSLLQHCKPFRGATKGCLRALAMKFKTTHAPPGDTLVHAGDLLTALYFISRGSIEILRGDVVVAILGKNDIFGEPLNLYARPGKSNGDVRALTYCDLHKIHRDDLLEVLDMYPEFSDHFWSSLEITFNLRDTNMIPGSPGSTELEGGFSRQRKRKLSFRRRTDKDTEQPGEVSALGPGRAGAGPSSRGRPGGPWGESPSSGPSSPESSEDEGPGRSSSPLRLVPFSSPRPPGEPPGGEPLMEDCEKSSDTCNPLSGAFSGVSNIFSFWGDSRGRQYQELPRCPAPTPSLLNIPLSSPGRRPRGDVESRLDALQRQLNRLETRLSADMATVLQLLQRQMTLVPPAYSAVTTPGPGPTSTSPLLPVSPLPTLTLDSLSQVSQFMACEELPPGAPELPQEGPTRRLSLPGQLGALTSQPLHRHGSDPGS

[14] = molecular target: PI3-kinase p110-delta/p85-alpha (Homo sapiens, UniProt O00329); test: Inhibition of human PI3K p110delta/p85alpha by HTRF assay; format: protein-complex assay; in short: as §1
Sequence of PI3-kinase p110-delta/p85-alpha (P27986 whole entry): as the sequence (P27986 whole entry) above
Sequence of PI3-kinase p110-delta/p85-alpha (O00329 whole entry): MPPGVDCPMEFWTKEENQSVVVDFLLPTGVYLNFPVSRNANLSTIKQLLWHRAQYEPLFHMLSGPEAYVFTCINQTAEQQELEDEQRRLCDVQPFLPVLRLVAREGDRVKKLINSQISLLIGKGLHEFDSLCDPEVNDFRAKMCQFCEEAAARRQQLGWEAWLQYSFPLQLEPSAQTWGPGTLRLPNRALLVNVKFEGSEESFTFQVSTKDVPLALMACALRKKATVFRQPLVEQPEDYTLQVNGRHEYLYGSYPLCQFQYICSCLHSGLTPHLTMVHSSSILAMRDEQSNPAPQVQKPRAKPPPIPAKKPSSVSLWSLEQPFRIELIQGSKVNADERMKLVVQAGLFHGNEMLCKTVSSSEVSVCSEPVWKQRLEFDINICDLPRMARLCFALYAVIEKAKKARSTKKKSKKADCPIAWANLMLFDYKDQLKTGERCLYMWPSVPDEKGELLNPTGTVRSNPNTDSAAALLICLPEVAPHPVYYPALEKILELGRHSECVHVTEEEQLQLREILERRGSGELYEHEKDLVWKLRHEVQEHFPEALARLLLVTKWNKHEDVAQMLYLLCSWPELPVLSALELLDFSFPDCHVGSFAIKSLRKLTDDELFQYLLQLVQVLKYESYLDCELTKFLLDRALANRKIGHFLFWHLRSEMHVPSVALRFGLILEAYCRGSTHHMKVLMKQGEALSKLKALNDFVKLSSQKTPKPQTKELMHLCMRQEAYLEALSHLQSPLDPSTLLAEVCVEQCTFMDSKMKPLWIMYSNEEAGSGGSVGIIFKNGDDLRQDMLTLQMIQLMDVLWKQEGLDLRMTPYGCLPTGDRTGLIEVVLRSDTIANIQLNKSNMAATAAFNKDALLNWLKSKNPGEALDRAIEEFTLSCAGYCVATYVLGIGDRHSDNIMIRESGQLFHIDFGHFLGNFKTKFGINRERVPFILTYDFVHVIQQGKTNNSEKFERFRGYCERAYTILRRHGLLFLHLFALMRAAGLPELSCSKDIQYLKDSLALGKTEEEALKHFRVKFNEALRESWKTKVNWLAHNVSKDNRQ

[15] = molecular target: Serine/threonine-protein kinase pim-2 (Homo sapiens, UniProt Q9P1W9); test: Inhibition of PIM2 (unknown origin) using ARKRRRHPSGPPTA as peptide substrate by ADP Hunter Plus assay
Sequence of Serine/threonine-protein kinase pim-2 (Q9P1W9 whole entry): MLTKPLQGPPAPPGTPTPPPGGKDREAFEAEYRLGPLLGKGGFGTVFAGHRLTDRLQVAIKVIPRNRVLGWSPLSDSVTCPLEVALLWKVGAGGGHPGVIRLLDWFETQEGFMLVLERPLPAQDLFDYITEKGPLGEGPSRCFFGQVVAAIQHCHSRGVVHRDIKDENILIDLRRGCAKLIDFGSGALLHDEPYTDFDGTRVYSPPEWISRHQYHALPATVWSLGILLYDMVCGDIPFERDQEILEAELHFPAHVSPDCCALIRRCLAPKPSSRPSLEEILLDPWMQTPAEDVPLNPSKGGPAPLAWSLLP

[16] = Cmax in BALB/c mouse at 5 mg/kg, po; format: ADME, organism-based; design: route oral, dose 5 mg/kg; conditions: in vivo; in short: as §2
[17] = molecular target: Serine/threonine-protein kinase PIM (Homo sapiens, UniProt P11309+Q9P1W9+Q86V86); test: Inhibition of PIM in human MV4-11 cells assessed as BAD phosphorylation at Ser112 measured after over night incubation by lotting based cellular assay; format: cell-based
PI3K/mTOR (Homo sapiens) = test: Inhibition of PI3K/mTOR in human MV4-11 cells assessed as Akt phosphorylation at Ser473 measured after over night incubation by lotting based cellular assay
[18] = Oral bioavailability in BALB/c mouse at 5 mg/kg; format: ADME, organism-based; conditions: in vivo; in short: as §2
[19] = Clearance in BALB/c mouse at 0.7 mg/kg, iv; format: ADME, organism-based; conditions: in vivo; in short: as §2
[20] = Half life in BALB/c mouse at 5 mg/kg, po; format: ADME, organism-based; conditions: in vivo; in short: as §2
[21] = Half life in BALB/c mouse at 10 mg/kg, po; format: ADME, organism-based; conditions: in vivo; in short: as §2
[22] = AUClast in BALB/c mouse at 1 mg/kg, iv; format: ADME, organism-based; design: route intravenous, time 0 - last, dose 1 mg/kg; conditions: in vivo; in short: as §2
[23] = Microsomal stability in mouse liver microsomes incubated for 30 mins by LC-MS/MS analysis; format: ADME, Microsome; conditions: read-out: Stabilty
[24] = Oral bioavailability in BALB/c mouse at 10 mg/kg; format: ADME, organism-based; conditions: in vivo; in short: as §2
Cytochrome P450 2C9 = Cytochrome P450 2C9 (Homo sapiens, UniProt P11712); test: Inhibition of CYP2C9 (unknown origin); format: ADME
[25] = Microsomal stability in rat liver microsomes incubated for 30 mins by LC-MS/MS analysis; format: ADME, Microsome; conditions: read-out: Stabilty
[26] = Tmax in BALB/c mouse at 10 mg/kg, po; format: ADME, organism-based; conditions: in vivo; in short: as §2
[27] = Half life in BALB/c mouse at 1 mg/kg, iv; format: ADME, organism-based; conditions: in vivo; in short: as §2
[28] = Clearance in BALB/c mouse at 1 mg/kg, iv; format: ADME, organism-based; conditions: in vivo; in short: as §2
[29] = AUClast in BALB/c mouse at 10 mg/kg, po; format: ADME, organism-based; design: time 0 - last, route oral, dose 10 mg/kg; conditions: in vivo; in short: as §2
[30] = Volume of distribution at steady state in BALB/c mouse at 1 mg/kg, iv; format: ADME, organism-based; conditions: in vivo; in short: as §2

For `COc1ncc2cc1NS(=O)(=O)c1cccc(c1)C(=O)NCc1cncc(c1)-c1ncnc3c1SC2=C3`, the IC50 [1] was > 10000 nM, the IC50 [2] was 74.6 nM and the IC50 [3] was 45.8 nM.
For `COc1ncc2cc1NS(=O)(=O)c1cccc(c1)C(=O)NCc1nc(cs1)-c1ncnc3c1SC2=C3`, the IC50 [1] was > 10000 nM, the IC50 [2] was 123 nM and the IC50 [3] was > 10000 nM.
In the case of `COc1ncc2cc1NS(=O)(=O)c1cccc(c1)C(=O)NCc1cncc(c1)-c1ncnc3c1SC2=C3C`, the IC50 [1] is reported as 175 nM, the IC50 [2] is reported as 19 nM and the IC50 [3] is reported as 42.9 nM.
With `COc1ncc2cc1NS(=O)(=O)c1cccc(c1)C(=O)NC[C@@H]1CCN(C1)c1ncnc3c1SC2=C3C` the IC50 [1] was > 10000 nM, the IC50 [2] was 3.08 nM and the IC50 [3] was 122 nM.
With `COc1ncc2cc1NS(=O)(=O)c1cccc(c1)C(=O)NCc1cc(ccn1)-c1ncnc3c1SC2=C3` the IC50 [1] was > 10000 nM, the IC50 [2] was 50.2 nM and the IC50 [3] was 649 nM.
For `COc1ncc2cc1NS(=O)(=O)c1cccc(c1)C(=O)NCC1=C(C)C=C(S1)c1ncnc3c1SC2=C3`, the IC50 [1] was > 10000 nM, the IC50 [2] was 7.4 nM and the IC50 [3] was 43.8 nM.
For `COc1ncc2cc1NS(=O)(=O)c1cccc(c1)C(=O)NCCn1cc(cn1)-c1ncnc3c1SC2=C3C`, the IC50 [1] was 197 nM, the IC50 [2] was 0.43 nM and the IC50 [3] was 178 nM.
With `CNC(=O)c1cccc(S(=O)(=O)Nc2cc(-c3sc4c(-c5cccs5)ncnc4c3C)cnc2OC)c1` the IC50 [1] was 604 nM, the IC50 [2] was 6.72 nM and the IC50 [3] was > 10000 nM.
For `COc1ncc(-c2sc3c(-c4cccs4)ncnc3c2C)cc1NS(=O)(=O)c1ccccc1`, the IC50 [1] was > 1000 nM, the IC50 [2] was 36.2 nM and the IC50 [3] was > 10000 nM.
In the case of `COc1ncc2cc1NS(=O)(=O)c1ccc(F)c(c1)C(=O)NCC1=CC=C(S1)c1ncnc3c1SC2=C3C`, the remaining at 0.5 h [4] is reported as > 98%, the Ki (PI3K p110 beta/p85 alpha) is reported as 0.31 nM and the half-life [5] is reported as 178 min. The Ki [6] was 0.27 nM, the Vd [7] was 0.26 L/kg and the Ki [8] was 0.17 nM. It also gave an IC50 [1] of 74.5 nM, a Tmax [9] of 5 h and an AUC(0-t) [10] of 99100 ng·h/mL. For the same molecule, the IC50 [11] was 5.75 nM, the AUC(0-t) [12] was 11200 ng·h/mL and the “inhibition (INH)” value [13] was “Not Active”. It also gave an IC50 [2] of 0.13 nM, a Ki [14] of 0.13 nM and an IC50 [15] of 8.04 nM. For the same molecule, the Cmax [16] was 9370 ng/mL, the EC50 [17] was 60 nM and the IC50 [3] was 22.3 nM. The EC50 (PI3K/mTOR (Homo sapiens)) was < 1 nM, the bioavailability [18] was 124% and the clearance [19] was 1.05 mL/min/kg. The half-life [20] was 876 min.
With `COc1ncc2cc1NS(=O)(=O)c1cccc(c1)C(=O)NCC1=CC=C(O1)c1ncnc3c1SC2=C3` the IC50 [1] was > 10000 nM, the IC50 [2] was 381 nM and the IC50 [3] was 247 nM.
For `COc1ncc2cc1NS(=O)(=O)c1cccc(c1)C(=O)NCc1cccc(c1)-c1ncnc3c1SC2=C3`, the IC50 [1] was > 10000 nM, the IC50 [2] was 16.8 nM and the IC50 [3] was 279 nM.
For `COc1ncc2cc1NS(=O)(=O)c1ccc(Cl)c(c1)C(=O)NCC1=CC=C(S1)c1ncnc3c1SC2=C3`, the IC50 [1] was > 10000 nM, the IC50 [2] was 6.28 nM and the IC50 [3] was 11.1 nM.
With `COc1ncc2cc1NS(=O)(=O)c1cccc(c1)C(=O)NC[C@H]1CCN(C1)c1ncnc3c1SC2=C3C` the IC50 [1] was > 10000 nM, the IC50 [2] was 3.15 nM and the IC50 [3] was 44 nM.
With `COc1ncc2cc1NS(=O)(=O)c1cccc(c1)C(=O)NCC1=CC=C(S1)c1ncnc3c1SC2=C3C` the half-life [21] was 1400 min, the AUC(0-t) [22] was 16600 ng·h/mL and the remaining at 0.5 h [23] was 90%. For the same molecule, the remaining at 0.5 h [4] was > 98%, the bioavailability [24] was 35.1% and the Ki (PI3K p110 beta/p85 alpha) was 0.37 nM. For the same molecule, the IC50 (Cytochrome P450 2C9) was 4.61 µM, the Ki [6] was 0.25 nM and the Ki [8] was 0.44 nM. For the same molecule, the IC50 [1] was 138 nM, the IC50 [11] was 4.39 nM and the remaining at 0.5 h [25] was 87%. For the same molecule, the Tmax [26] was 15 min, the “inhibition (INH)” value [13] was “Not Active” and the IC50 [2] was 0.23 nM. For the same molecule, the half-life [27] was 220 min, the Ki [14] was 0.08 nM and the IC50 [15] was 13.3 nM. For the same molecule, the clearance [28] was 1 mL/min/kg, the AUC(0-t) [29] was 58200 ng·h/mL and the EC50 [17] was 34 nM. The IC50 [3] was 18.1 nM, the EC50 (PI3K/mTOR (Homo sapiens)) was < 1 nM and the Vd [30] was 0.31 L/kg.
Work on `COc1ncc2cc1NS(=O)(=O)c1ccc(F)c(c1)C(=O)NCC1=CC=C(S1)c1ncnc3c1SC2=C3` yielded an IC50 [1] of 2100 nM, an IC50 [2] of 6.34 nM and an IC50 [3] of 14.6 nM.
For `COc1ncc(-c2sc3c(-c4ccc(CNC=O)s4)ncnc3c2C)cc1NS(=O)(=O)c1ccccc1`, the IC50 [1] was 80.9 nM, the IC50 [2] was 3.29 nM and the IC50 [3] was > 10000 nM.
`COc1ccc2cc1C(=O)NCC1=CC=C(S1)c1ncnc3c1SC(=C3)c1cnc(OC)c(c1)NS2(=O)=O` gave an IC50 [1] of 5570 nM, an IC50 [2] of 6.91 nM and an IC50 [3] of 65.7 nM.
In the case of `COc1ncc2cc1NS(=O)(=O)c1cccc(c1)C(=O)NCc1csc(c1)-c1ncnc3c1SC2=C3`, the IC50 [1] is reported as > 10000 nM, the IC50 [2] is reported as 28.9 nM and the IC50 [3] is reported as 13.1 nM.
With `COc1ncc2cc1NS(=O)(=O)c1cccc(c1)C(=O)NCCn1cc(cn1)-c1ncnc3c1SC2=C3` the IC50 [1] was > 10000 nM, the IC50 [2] was 58.3 nM and the IC50 [3] was 254 nM.
For `COc1ncc2cc1NS(=O)(=O)c1cccc(c1)C(=O)NCC1=CC=C(S1)c1ncnc3c1SC2=C3`, the IC50 [1] was 5700 nM, the IC50 [2] was 17 nM and the IC50 [3] was 12.9 nM.
For `COc1ncc2cc1NS(=O)(=O)c1cccc(c1)C(=O)NCc1cc(cs1)-c1ncnc3c1SC2=C3`, the IC50 [1] was > 10000 nM, the IC50 [2] was 13.7 nM and the IC50 [3] was 154 nM.
With `COc1ncc2cc1NS(=O)(=O)c1cccc(c1)C(=O)NC[C@@H]1CN(CCO1)c1ncnc3c1SC2=C3C` the IC50 [1] was 2030 nM, the IC50 [2] was 0.66 nM and the IC50 [3] was 39.1 nM.
